Sampled rows, rich in hits. Any-hit rate of the full collection: about 1.7%.
HNF4A DNA FP: change in binding of human HNF4 alpha to DNA | 360,000 compounds, 0.3% hits | activity change, % at 10 µM | AID 1224865 | P41235 | HNF4a-FITC DNA binding, fluorescence polarization, 1 h; in the data active = activity change above about 30%, passing the limit was not always enough
CSN deneddyl inh: blocks human CSN-mediated cullin deneddylation. inhibition, % at 12.5 µM. Purified CSN, SCF-Nedd8-OG deneddylation, fluorescence polarization. AID 651999. 360,000 compounds, 0.38% hits. Q92905;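 active = pattern-corrected inhibition above about 35%, with an unprinted fluorescence ratio check between 0.5 and 1.5, limit read from the data, passing the limit was not always enough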
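Detection – fluorescence polarization · System – HEK293T-derived human Csn5 enzyme · Controls – substrate-only high control, full reaction low control · Timing – 90 min, room temperature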
Rpn11 inh: inhibitors of human proteasome Rpn11 | O00487 | human 26S proteasome, Ub4-pepOG fluorescence polarization; 20S core pre-blocked with epoxomicin | inhibition, % at 20 µM | 360,000 compounds, 0.59% hits | AID 588493;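 active = inhibition at 20 µM, scaled to each plate's controls, above about 33%, limit read from the data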
IDE act: boosts human insulin-degrading enzyme activity in HEK cells. 340,000 compounds, 0.073% hits. FAbeta-B cleavage, fluorescence polarization; 0% vehicle, 100% cell-free pure enzyme wells. activation, % at 5.96 µM. P14735;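 active = activation above the mean of all tested compounds plus 3 SD, set per screening campaign, cut at about 17% in these data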
TPT1 inhibitor: inhibitors of Candida albicans tRNA 2'-phosphotransferase TPT1 | recombinant caTPT1, FP RNA substrate dephosphorylation | inhibition, % at 5 µM | 300,000 compounds, 0.81% hits;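 active = inhibition above the mean of all tested compounds plus 3 SD, set per screening campaign, cut at about 24% in these data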
IDE inh: inhibits human insulin-degrading enzyme in HEK cells. 320,000 compounds, 0.41% hits. P14735. FAbetaB cleavage, fluorescence polarization. inhibition, % at 5.59 µM;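 active = percent inhibition above the average of all tested compounds plus 3 SD, set per screening campaign, cut at about 16% in these data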;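 also: IDE supplied by intact live HEK cells; FP after avidin binding of uncleaved biotin substrate so inhibition keeps polarization high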
Rpn11 inh conf: confirmation of human proteasome Rpn11 inhibitors; inhibition, % at 20 µM; 1,900 compounds, 29% hits; shares compounds with Rpn11 inh; purified human 26S proteasome, Ub4-pepOG fluorescence polarization; proteasome pretreated with epoxomicin
MMP-2 inh: counter-screen for RPN11 inhibitors: inhibition of human MMP-2; shares compounds with Rpn11 inh; recombinant MMP-2, FRET peptide cleavage fluorescence; inhibition, % at 20 µM; 1,900 compounds, 4% hits;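 also: human MMP-2 activated beforehand with APMA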
Target sequence (P08253 whole entry, looked up): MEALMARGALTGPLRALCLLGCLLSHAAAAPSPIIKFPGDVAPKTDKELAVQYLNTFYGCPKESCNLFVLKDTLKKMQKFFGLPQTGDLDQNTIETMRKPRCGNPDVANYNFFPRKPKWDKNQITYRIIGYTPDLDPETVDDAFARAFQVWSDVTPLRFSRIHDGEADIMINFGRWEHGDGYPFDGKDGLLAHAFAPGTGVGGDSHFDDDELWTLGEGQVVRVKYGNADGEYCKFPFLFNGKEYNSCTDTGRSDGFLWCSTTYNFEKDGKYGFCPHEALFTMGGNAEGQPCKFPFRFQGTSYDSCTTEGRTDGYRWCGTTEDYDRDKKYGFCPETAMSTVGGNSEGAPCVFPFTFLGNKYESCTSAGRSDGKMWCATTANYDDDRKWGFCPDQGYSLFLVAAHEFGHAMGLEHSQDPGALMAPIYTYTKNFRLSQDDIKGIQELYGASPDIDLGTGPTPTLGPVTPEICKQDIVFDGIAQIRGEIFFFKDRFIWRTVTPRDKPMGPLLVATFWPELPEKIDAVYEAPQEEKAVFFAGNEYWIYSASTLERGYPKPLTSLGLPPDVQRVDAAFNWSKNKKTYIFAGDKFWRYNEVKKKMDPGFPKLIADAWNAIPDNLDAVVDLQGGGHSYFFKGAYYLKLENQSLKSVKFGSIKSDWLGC
Thrombin inh: thrombin (bovine) inhibition counter-screen | inhibition, % at 20 µM | AID 602333 | bovine thrombin cleavage of Ub4-pepOG, fluorescence polarization | 1,900 compounds, 13% hits | shares compounds with Rpn11 inh;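 active = mean inhibition at least 40% at 20 µM, or signal 3 deviations below plate average, so some actives read negative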
Each line names hits and unclear results; the compound was inactive in the other large screens (follow-up assays come after a bar, where shown). Rule as the data show it, unless noted: active = inhibition above about 40%; inactive = the rest.

O=C1CCN(Cc2ccccc2)S(=O)(=O)c2ccc(F)cc21	none (no result: TPT1 inhibitor)
COc1ccc(Cl)cc1C(=O)NNC(=O)C1CCCO1 (stereo not given)	none (no result: TPT1 inhibitor, IDE inh)
COc1ccc(-n2nc3c(N4CCC(C(=O)N5CCCCCC5)CC4)nnc(C)c3c2C)cc1	Rpn11 inh 54.9 | Rpn11 inh conf inactive | MMP-2 inh inactive | Thrombin inh inactive
O=C(N/N=C\c1ccc(OC(=O)c2cccs2)cc1)c1ccc(Cl)cc1	Rpn11 inh 76.0 | Rpn11 inh conf inactive | MMP-2 inh inactive | Thrombin inh inactive
CC1(C(=O)Nc2ccc3c(c2)OCCO3)CN(S(C)(=O)=O)CC(=O)N1CC(F)(F)F (stereo not given)	none (no result: Rpn11 inh, IDE act, TPT1 inhibitor, IDE inh)
O=C(C(=O)N1CCN(c2ccncc2)CC1)c1cccc(Br)c1	none (no result: Rpn11 inh, IDE act, TPT1 inhibitor, IDE inh)
CCN(CC(=O)Nc1ccc2c(c1)OCCO2)C(=O)COc1ccc(C(C)=O)cc1	none (no result: IDE act, TPT1 inhibitor, IDE inh)
CCN(CC)C(=O)c1cccc(-c2csc(C(O)(c3ccccc3)C(F)(F)F)n2)c1 (stereo not given)	none (no result: IDE act, TPT1 inhibitor, IDE inh)
C#CCn1c(=NC(=O)c2cccs2)sc2cccc(OC)c21	Rpn11 inh 68.4 | Rpn11 inh conf 50.1 | MMP-2 inh inactive | Thrombin inh inactive
CC1(C)Oc2ccc(C(=O)NC3CCCC3)cc2N(CC(=O)N2CCOCC2)C1=O	Rpn11 inh 75 | Rpn11 inh conf inactive | MMP-2 inh inactive | Thrombin inh inactive
CC(C)Cn1c(SCC(=O)NC2CC2)nc2ccccc21	none (no result: IDE act, TPT1 inhibitor, IDE inh)
C=CCOC(=O)Nc1nc(CCNC(=O)OCc2ccccc2)c(C(=O)OC)s1	none (no result: Rpn11 inh, IDE act, TPT1 inhibitor, IDE inh)
CCc1cccc(NC(=O)CCc2nc3sc4c(c3c(=O)[nH]2)CCCC4)c1	Rpn11 inh 47 | Rpn11 inh conf inactive | MMP-2 inh inactive | Thrombin inh 45
CCCCNC(=O)c1nc(C2CCN(S(=O)(=O)c3c(F)cccc3F)CC2)oc1-c1ccccc1	none (no result: IDE act, TPT1 inhibitor, IDE inh)
CCc1nnc(NS(=O)(=O)c2ccc(NC(=O)c3ccc([N+](=O)[O-])s3)cc2)s1	none (no result: IDE act, TPT1 inhibitor, IDE inh)
Cc1ccc(N(CC(=O)N/N=C/c2cccs2)S(C)(=O)=O)cc1	Rpn11 inh 29 | Rpn11 inh conf inactive | MMP-2 inh inactive | Thrombin inh inactive
C[C@@H]1CN([C@@H](C)CO)C(=O)CCCn2nncc2CO[C@H]1CN(C)Cc1cccc(C(F)(F)F)c1	none (no result: IDE act, TPT1 inhibitor, IDE inh)
C=CC(=C)CC(NC)c1ccccc1 (stereo not given)	CSN deneddyl inh 47.4, Rpn11 inh 50.1 | Rpn11 inh conf inactive | MMP-2 inh inactive | Thrombin inh inactive
Cn1cnnc1SCC(=O)Nc1sc2c(c1C(N)=O)CCC2	CSN deneddyl inh 49.7, Rpn11 inh 40.9 | Rpn11 inh conf inactive | MMP-2 inh inactive | Thrombin inh inactive
CCOc1cccc(=O)c2c(C)n(CC(=O)c3ccccc3)c(C)c12	none
CCc1ccc(/C=C2/SC(=S)N(CCC(=O)Nc3ccc(C(=O)O)cc3)C2=O)cc1	Rpn11 inh 114.1 | Rpn11 inh conf 42.9 | MMP-2 inh inactive | Thrombin inh inactive
COCCCn1c(=O)/c(=C\c2ccccc2OC(F)F)s/c1=C(/C#N)C(N)=O	Rpn11 inh 49 | Rpn11 inh conf inactive | MMP-2 inh inactive | Thrombin inh inactive
Cc1nn2c(N3CCCC3)c3c(nc2c1-c1ccccc1)CCC3	Rpn11 inh 110.4 (no result: IDE act) | Rpn11 inh conf inactive | MMP-2 inh inactive | Thrombin inh inactive
Cc1ccc(-n2nc3c(N4CCC(C(=O)N5CCN(C)CC5)CC4)nnc(C)c3c2C)cc1	Rpn11 inh 41.0 | Rpn11 inh conf inactive | MMP-2 inh inactive | Thrombin inh inactive
COc1cccc(OC)c1C(=O)Nc1ccc2c(c1)Cc1ccccc1-2	none
Cc1ccc(S(=O)(=O)N(C)CC(=O)O/N=C(\N)c2cccc([N+](=O)[O-])c2)cc1	Rpn11 inh 196 | Rpn11 inh conf inactive | MMP-2 inh inactive | Thrombin inh inactive
C=CCN1/C(=C(\C#N)C2=NS(=O)(=O)c3ccccc32)N(C)c2ccccc21	none
CC(=O)C1=C(O)CC(C)(C)CC1=NCc1nc2ccccc2[nH]1	none
COc1ccc(/C=c2\sc3nc(-c4ccccc4)c(-c4ccccc4)n3c2=O)cc1OC	Rpn11 inh 140 | Rpn11 inh conf inactive | MMP-2 inh inactive | Thrombin inh inactive
O=C1CS(=O)(=O)N(Cc2ccc(F)cc2)c2ccccc21	Rpn11 inh 66 (no result: TPT1 inhibitor, IDE inh) | Rpn11 inh conf inactive | MMP-2 inh inactive | Thrombin inh inactive
CC(C)NC(=O)C1(C)CCCN1C/C=C/c1ccccc1 (stereo not given)	none (no result: IDE act, TPT1 inhibitor, IDE inh)
CC(C)c1ccccc1NC(=S)NN(Cc1ccccc1)c1ccccc1	none
Cc1ccc(-c2nc3ccccc3[nH]2)cc1NC(=O)c1ccc2c(c1)OCO2	none
Cc1ccc(NC(=O)CCc2nc3sc4c(c3c(=O)[nH]2)CCCC4)nc1	Rpn11 inh 49 | Rpn11 inh conf 78 | MMP-2 inh inactive | Thrombin inh inactive
COc1cccc2cc(-c3ccccc3)oc12	none (no result: IDE act)
CCOc1cc(/C=C2/N=C(C)C(C(=O)OC)=C2O)ccc1O	Rpn11 inh 51 | Rpn11 inh conf inactive | MMP-2 inh inactive | Thrombin inh inactive
Cc1occc1C(=O)N/N=C/c1ccc(OCc2ccccc2)cc1	none
COc1ccc(/C=N\NC(=O)c2ccc(-c3ccccc3)cc2)c(OC)c1OC	none (no result: TPT1 inhibitor, IDE inh)
COc1ccc(CN2C(=O)c3cccnc3C2Nc2ccc(C)cc2)cc1 (stereo not given)	Rpn11 inh 47.3 | Rpn11 inh conf inactive | MMP-2 inh inactive | Thrombin inh inactive
Cn1c(C(=O)NCCN2CCCCCC2)cc2c(=O)n(C)c3ccccc3c21	Rpn11 inh 84 | Rpn11 inh conf inactive | MMP-2 inh inactive | Thrombin inh inactive
COc1ccc(-n2nc3c(N4CCC(C(=O)NCCc5ccco5)CC4)nnc(C)c3c2C)cc1	none
O=C(O)c1cccc(S(=O)(=O)Nc2ccccc2Oc2ccccc2)c1	none (no result: IDE act, TPT1 inhibitor, IDE inh)
Cc1cc2c(=O)n(Cc3ccco3)c(SCC(=O)c3ccc(Cl)s3)nc2s1	Rpn11 inh 40 | Rpn11 inh conf inactive | MMP-2 inh inactive | Thrombin inh inactive
COc1ccc(NC(=O)c2cc(Br)ccc2Cl)c([N+](=O)[O-])c1	none
FC(F)(F)c1cccc(NC(=S)Nc2ccc(Cl)c(Cl)c2)c1	Rpn11 inh 37 (no result: IDE act) | Rpn11 inh conf inactive | MMP-2 inh inactive | Thrombin inh inactive

Screening data from PubChem BioAssay.
